Assay [1] concerns the target T1, Sodium-dependent noradrenaline transporter (Homo sapiens, UniProt P23975). The assay is described as follows: Inhibition of [3H]NE uptake into human NET expressing HEK293 cells. It counts as cell-based.
Assay [2] deals with T2, Sodium-dependent dopamine transporter (Homo sapiens, UniProt Q01959). The assay is described as follows: Inhibition of [3H]DA uptake at human DAT expressing HEK293 cells. Format: cell-based. In short, it runs like this:
(§1)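 Intact HEK293 cells stably expressing human SERT or DAT, scraped and triturated, preincubated with drug 10 min at 25 °C in Krebs-HEPES pH 7.4; [3H]5-HT or [3H]DA (20 nM final) added for 10 min; filtration, scintillation counting. Nonspecific: 5 µM imipramine (SERT) or 5 µM mazindol (DAT). Triplicate points, ≥3 experiments.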

The target in assay [3] is T2, Sodium-dependent dopamine transporter. The assay is described as follows: Displacement of [125I]RTI-55 from human DAT expressing HEK293 cells. Format: cell-based. Background: Loss of bound radioactivity is the signal in a displacement assay; it reports binding, not function.
In assay [4] the target is T3, Sodium-dependent serotonin transporter (Homo sapiens, UniProt P31645). The assay is described as follows: Displacement of [125I]RTI-55 from human SERT expressing HEK293 cells. Format: cell-based. In outline: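 Membranes from HEK293 cells stably expressing human DAT or SERT (lysed in hypotonic HEPES/EDTA, pelleted, resuspended in 0.32 M sucrose) preincubated with drug 10 min at rt, then [125I]RTI-55 added; 90 min rt in dark; filtration, scintillation counting. Krebs-HEPES buffer pH 7.4. Nonspecific: 5 µM mazindol (DAT) or 5 µM imipramine (SERT). Duplicate points, ≥3 experiments.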

Assay [5] deals with T3, Sodium-dependent serotonin transporter. The experiment in a line: Inhibition of [3H]5-HT uptake into human SERT expressing HEK293 cells. It counts as cell-based. In short, it runs like this: as §1
Assay [6] has as its target T1, Sodium-dependent noradrenaline transporter. The experiment in a line: Displacement of [125I]RTI-55 from human NET expressing HEK293 cells. It counts as cell-based.
Another assay has as its system Mus musculus. The experiment in a line: Effect on locomotor activity in Swiss-Webster mouse at 30 mg/kg. It counts as functional, organism-based. Also noted: dose 30 mg/kg. In short, it runs like this:
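Nonhabituated male Swiss-Webster mice (Hsd:ND4, 2-3 months), groups of eight, dosed ip (vehicle deionized water) immediately before testing; horizontal photobeam interruptions counted per 10 min over 8 h, one mouse per chamber, starting 2 h after lights on; compared with vehicle, p < 0.05.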

SMILES strings stand for the structures. Calls of active or inactive are those of the source. The calls are words filed in the database; no cut-off is given here. Where only a bound is given, the exact number is not on record here.

T2 sequence (Q01959 whole entry): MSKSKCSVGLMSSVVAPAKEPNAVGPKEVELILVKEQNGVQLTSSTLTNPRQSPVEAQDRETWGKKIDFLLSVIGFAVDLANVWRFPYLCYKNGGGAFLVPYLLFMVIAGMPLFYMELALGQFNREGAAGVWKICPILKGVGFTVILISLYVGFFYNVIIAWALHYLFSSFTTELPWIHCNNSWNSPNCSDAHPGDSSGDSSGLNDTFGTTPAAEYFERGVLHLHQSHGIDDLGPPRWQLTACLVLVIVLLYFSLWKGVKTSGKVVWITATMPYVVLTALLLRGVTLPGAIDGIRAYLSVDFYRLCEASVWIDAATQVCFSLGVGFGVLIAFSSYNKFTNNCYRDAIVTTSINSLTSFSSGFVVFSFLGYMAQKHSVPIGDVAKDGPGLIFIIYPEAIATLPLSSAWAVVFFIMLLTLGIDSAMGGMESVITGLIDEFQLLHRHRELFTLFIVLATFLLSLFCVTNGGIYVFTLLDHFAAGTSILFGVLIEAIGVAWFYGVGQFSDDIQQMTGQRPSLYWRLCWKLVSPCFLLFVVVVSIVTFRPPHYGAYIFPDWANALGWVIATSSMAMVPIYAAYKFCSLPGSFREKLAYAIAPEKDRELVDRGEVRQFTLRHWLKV
T3 sequence (P31645 whole entry): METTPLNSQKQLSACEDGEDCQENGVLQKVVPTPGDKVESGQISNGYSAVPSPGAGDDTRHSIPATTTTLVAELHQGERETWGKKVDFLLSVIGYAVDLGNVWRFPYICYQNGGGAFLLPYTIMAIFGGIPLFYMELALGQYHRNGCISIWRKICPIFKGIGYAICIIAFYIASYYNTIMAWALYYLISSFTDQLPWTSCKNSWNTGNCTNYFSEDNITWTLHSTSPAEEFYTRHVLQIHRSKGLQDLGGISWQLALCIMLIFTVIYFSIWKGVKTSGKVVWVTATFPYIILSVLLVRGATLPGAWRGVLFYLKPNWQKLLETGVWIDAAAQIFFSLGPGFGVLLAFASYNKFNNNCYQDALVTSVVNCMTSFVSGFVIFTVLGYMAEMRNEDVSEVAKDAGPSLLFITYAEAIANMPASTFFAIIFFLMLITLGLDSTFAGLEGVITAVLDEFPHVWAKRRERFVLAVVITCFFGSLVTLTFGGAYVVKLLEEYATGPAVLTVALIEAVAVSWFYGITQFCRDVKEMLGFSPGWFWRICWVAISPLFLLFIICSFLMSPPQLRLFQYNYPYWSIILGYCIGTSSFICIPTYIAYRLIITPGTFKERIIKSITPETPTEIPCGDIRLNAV
T1 sequence (P23975 whole entry): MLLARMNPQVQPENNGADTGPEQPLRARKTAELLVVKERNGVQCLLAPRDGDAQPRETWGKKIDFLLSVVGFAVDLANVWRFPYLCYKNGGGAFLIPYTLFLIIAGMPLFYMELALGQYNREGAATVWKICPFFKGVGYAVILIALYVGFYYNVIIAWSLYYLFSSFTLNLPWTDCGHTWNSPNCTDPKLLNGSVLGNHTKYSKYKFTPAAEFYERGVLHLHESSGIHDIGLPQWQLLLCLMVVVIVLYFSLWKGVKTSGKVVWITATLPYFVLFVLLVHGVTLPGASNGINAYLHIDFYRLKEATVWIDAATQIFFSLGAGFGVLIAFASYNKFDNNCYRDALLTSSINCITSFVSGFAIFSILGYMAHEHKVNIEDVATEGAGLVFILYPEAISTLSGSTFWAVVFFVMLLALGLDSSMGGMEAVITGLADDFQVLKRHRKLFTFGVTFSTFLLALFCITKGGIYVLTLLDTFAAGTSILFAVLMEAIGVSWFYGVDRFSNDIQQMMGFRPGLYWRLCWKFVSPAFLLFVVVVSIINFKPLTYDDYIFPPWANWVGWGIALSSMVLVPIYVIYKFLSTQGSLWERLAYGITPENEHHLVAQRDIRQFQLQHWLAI

As for `CC(C)CC(c1ccc(C(C)C)cc1)C1CCCCN1` (stereo not given), the IC50 in assay [1] is above 8.7 µM; in assay [2] it was above 9.1 µM. Also, the Ki in assay [3] is above 6.5 µM.
With `CCCC(c1ccc(Cl)cc1)C1CCCCN1` (stereo not given), the half-inhibitory concentration (IC50) amounted to 0.05 µM in assay [1], 0.0074 µM in assay [2] and 2.9 µM in assay [5]. Also, the Ki in assay [4] is 2.7 µM; in assay [6] it was 0.2 µM; in assay [3], 0.011 µM.
With `CC(C)C(c1ccc(Cl)cc1)C1CCCCN1` (stereo not given), the Ki in assay [4] and in assay [6] was above 10000 µM throughout.
Molecule `Clc1ccc(C(CCc2ccccc2)C2CCCCN2)cc1` (stereo not given) yielded a Ki in assay [4] of 1.8 µM. In addition, in assay [5], the IC50 came out at 0.21 µM.
On to `CC(=O)C(c1ccccc1)C1CCCCN1` (stereo not given), for which the figures for the IC50 in assay [1], in assay [2] and in assay [5] were 0.22 µM, 0.19 µM and above 9.7 µM, respectively. The Ki was 7.8 µM in assay [4], 2.7 µM in assay [6] and 0.37 µM in assay [3].
In turn, `Clc1ccc(C(Cc2ccccc2)C2CCCCN2)cc1` (stereo not given) came in with an IC50 in assay [1] above 8.8 µM.
In the case of `CC(C)(C)CC(c1ccc(Cl)cc1)C1CCCCN1` (stereo not given), in assay [5], the IC50 was above 8.3 µM. In assay [6], the Ki was above 5.5 µM.
As for `CCC(c1ccc(Cl)cc1)C1CCCCN1` (stereo not given), the IC50 in assay [1] was determined as 1.3 µM; in assay [2], 2.8 µM; in assay [5] it was 4.1 µM. Further, the results for the Ki in assay [4], in assay [6] and in assay [3] were 4.2 µM, above 9.2 µM and 1.8 µM, respectively.
Turning to `CC(C)CC(c1ccc(Cl)c(Cl)c1)C1CCCCN1C` (stereo not given), the IC50 in assay [1] worked out at 0.028 µM.
Regarding `COc1cccc(C(CC(C)C)C2CCCCN2)c1` (stereo in doubt; form 1), the IC50 in assay [1] was 0.33 µM; in assay [2], 0.035 µM; in assay [5], 2.7 µM. Besides, the Ki was determined as 4.2 µM in assay [4], 3.8 µM in assay [6] and 0.022 µM in assay [3].
Take `COc1ccc(C(CC(C)C)C2CCCCN2)cc1` (stereo in doubt; form 1): the IC50 in assay [1] is 0.41 µM; in assay [2] it was 0.025 µM; in assay [5], 3.5 µM. Also, the Ki was 2.8 µM in assay [4], 3.1 µM in assay [6] and 0.052 µM in assay [3].
Regarding `CC(C)CC(c1ccc(Cl)c(Cl)c1)C1CCCCN1` (stereo in doubt; form 1), the IC50 in assay [1] came out at 0.009 µM; in assay [2], 0.0055 µM; in assay [5], 1.1 µM. Moreover, the Ki in assay [4] stood at 1.6 µM; in assay [6], 0.025 µM; in assay [3] it was 0.001 µM.
In turn, `COC(=O)C(c1ccc(Cl)cc1)C1CCCCN1` (stereo in doubt; form 1) returned an IC50 in assay [5] above 9.8 µM.
As for `CC(c1ccc(Cl)cc1)C1CCCCN1` (stereo in doubt; form 1), the IC50 in assay [1] worked out at 0.035 µM; in assay [2], 0.022 µM; in assay [5], 1.9 µM. Further, the Ki is 4.9 µM in assay [4], 0.36 µM in assay [6] and 0.18 µM in assay [3].
On to `CCC(CC)C(c1ccc(Cl)cc1)C1CCCCN1` (stereo in doubt; form 1), for which the IC50 is 0.33 µM in assay [1], 0.24 µM in assay [2] and above 9.4 µM in assay [5]. For the same molecule, the inhibitory constant (Ki) in assay [4] came out at 3.9 µM; in assay [6], 0.97 µM; in assay [3], 0.4 µM.
Turning to `CC(C)CC(c1cccc(Cl)c1)C1CCCCN1` (stereo in doubt; form 1), the IC50 is 0.014 µM in assay [1], 0.0028 µM in assay [2] and 2.1 µM in assay [5]. Moreover, the inhibitory constant (Ki) was 0.023 µM in assay [6] and 0.0037 µM in assay [3].
Consider `CCCC(c1ccc(Cl)c(Cl)c1)C1CCCCN1` (stereo in doubt; form 1), for which the IC50 in assay [1] worked out at 0.0081 µM; in assay [2], 0.0045 µM; in assay [5], 0.56 µM. Further, the Ki in assay [4] came to 1.8 µM; in assay [6], 0.0039 µM; in assay [3], 0.00097 µM.
As to `CCCCCC(c1ccc(Cl)cc1)C1CCCCN1` (stereo in doubt; form 1), the values for the IC50 in assay [1], in assay [2] and in assay [5] were 0.049 µM, 0.045 µM and 1.5 µM, respectively. For the same molecule, the Ki was found to be 2.2 µM in assay [4], 0.16 µM in assay [6] and 0.023 µM in assay [3].
On to `CC(C)CCC(c1ccc(Cl)cc1)C1CCCCN1` (stereo in doubt; form 1), for which the results for the IC50 in assay [1], in assay [2] and in assay [5] were 0.21 µM, 0.014 µM and 7.3 µM, respectively. For the same molecule, the Ki in assay [4] stood at 5 µM; in assay [6], 0.83 µM; in assay [3], 0.0036 µM.
As for `CCCCC(c1ccc(Cl)c(Cl)c1)C1CCCCN1` (stereo in doubt; form 1), the figures for the IC50 in assay [1], in assay [2] and in assay [5] were 0.027 µM, 0.0057 µM and 1.4 µM, respectively. Moreover, the Ki in assay [4] is 1.3 µM; in assay [6], 0.012 µM; in assay [3] it was 0.0023 µM.
Turning to `Clc1ccc(C(CCCc2ccccc2)C2CCCCN2)cc1` (stereo in doubt; form 1), the half-maximal inhibitory concentration (IC50) in assay [1] amounted to 0.6 µM; in assay [2], 0.29 µM; in assay [5] it was 1.6 µM. Also, the Ki in assay [4] is 0.7 µM; in assay [6] it was 0.49 µM; in assay [3] it was 0.44 µM.
For the molecule `CC(C)CC(c1ccc(Cl)cc1)C1CCCCN1` (stereo in doubt; form 1), in the assay on Mus musculus, the outcome was Active.
Take `COc1cccc(C(CC(C)C)C2CCCCN2)c1` (stereo in doubt; form 2): the IC50 in assay [1] stood at 1.4 µM; in assay [2], 0.14 µM; in assay [5], 2.6 µM. Besides, the Ki came out at 3.8 µM in assay [4], 12 µM in assay [6] and 0.95 µM in assay [3].
For the molecule `COc1ccc(C(CC(C)C)C2CCCCN2)cc1` (stereo in doubt; form 2), the IC50 in assay [1] stood at 1.6 µM; in assay [2] it was 0.4 µM; in assay [5], 1.2 µM. The inhibitory constant (Ki) in assay [4] was found to be 0.95 µM; in assay [6] it was 16 µM; in assay [3] it was 0.77 µM.
For the molecule `CC(C)CC(c1ccc(Cl)c(Cl)c1)C1CCCCN1` (stereo in doubt; form 2), the results for the IC50 in assay [1], in assay [2] and in assay [5] were 0.019 µM, 0.013 µM and 0.29 µM, respectively. The Ki was determined as 0.45 µM in assay [4], 0.12 µM in assay [6] and 0.031 µM in assay [3].
In assay [5], `COC(=O)C(c1ccc(Cl)cc1)C1CCCCN1` (stereo in doubt; form 2) had an IC50 above 10000 µM. In assay [6], this molecule returned a Ki above 6.1 µM.
For the molecule `CC(c1ccc(Cl)cc1)C1CCCCN1` (stereo in doubt; form 2), the values for the concentration for half-maximal inhibition (IC50) in assay [1], in assay [2] and in assay [5] were 3.2 µM, 1.5 µM and 4.7 µM, respectively. Moreover, the Ki in assay [4] is above 9.1 µM; in assay [6], above 6.3 µM; in assay [3], above 3.9 µM.
`CCC(CC)C(c1ccc(Cl)cc1)C1CCCCN1` (stereo in doubt; form 2): the IC50 in assay [1] is 3.8 µM; in assay [2] it was 1.2 µM; in assay [5] it was above 9.6 µM. The Ki in assay [4] is 4.8 µM; in assay [6] it was 4.3 µM; in assay [3] it was above 5.7 µM.
For `CC(C)CC(c1cccc(Cl)c1)C1CCCCN1` (stereo in doubt; form 2), the IC50 was found to be 0.073 µM in assay [1], 0.088 µM in assay [2] and 0.87 µM in assay [5]. Moreover, the inhibitory constant (Ki) in assay [6] stood at 0.34 µM; in assay [3], 0.14 µM.
On to `CCCC(c1ccc(Cl)c(Cl)c1)C1CCCCN1` (stereo in doubt; form 2), for which the IC50 in assay [1] was 0.047 µM; in assay [2] it was 0.088 µM; in assay [5], 0.18 µM. The figures for the Ki in assay [4], in assay [6] and in assay [3] were 0.45 µM, 0.03 µM and 0.043 µM, respectively.
Take `CCCCCC(c1ccc(Cl)cc1)C1CCCCN1` (stereo in doubt; form 2): the IC50 in assay [1] worked out at 0.86 µM; in assay [2], 0.65 µM; in assay [5], 1.7 µM. Moreover, the Ki in assay [4] turned out to be 3.6 µM; in assay [6] it was 1.5 µM; in assay [3], 0.87 µM.
Consider `CC(C)CC(c1ccc(Cl)cc1)C1CCCCN1` (stereo in doubt; form 2), for which the half-inhibitory concentration (IC50) in assay [1] came to 0.75 µM; in assay [2], 0.38 µM. Moreover, the figures for the Ki in assay [6] and in assay [3] were 4.5 µM and 0.17 µM, respectively.
Regarding `CC(C)CCC(c1ccc(Cl)cc1)C1CCCCN1` (stereo in doubt; form 2), the IC50 in assay [1] is 3 µM; in assay [2], 0.68 µM; in assay [5], above 8.3 µM. Further, the Ki is 6.7 µM in assay [4], 12 µM in assay [6] and 0.51 µM in assay [3].
As for `CCCCC(c1ccc(Cl)c(Cl)c1)C1CCCCN1` (stereo in doubt; form 2), the concentration for half-maximal inhibition (IC50) in assay [1] was determined as 0.063 µM; in assay [2], 0.067 µM; in assay [5], 0.55 µM. The values for the Ki in assay [4], in assay [6] and in assay [3] were 1.1 µM, 0.031 µM and 0.029 µM, respectively.
As to `Clc1ccc(C(CCCc2ccccc2)C2CCCCN2)cc1` (stereo in doubt; form 2), the IC50 in assay [1] stood at 1.7 µM; in assay [2] it was 1.4 µM; in assay [5] it was 1.2 µM. Further, the figures for the Ki in assay [4], in assay [6] and in assay [3] were 1.5 µM, 1.5 µM and 2.9 µM, respectively.
As to `COC(=O)C(c1ccccc1)C1CCCCN1` (stereo not given) [METHYLPHENIDATE], the half-inhibitory concentration (IC50) in assay [1] turned out to be 0.061 µM; in assay [5], 5.1 µM. The same molecule registered a Ki in assay [6] of 0.66 µM.

As a reminder, the IC50 is the point on the concentration scale where inhibition reaches its midpoint. A low value points to greater potency. In general, Ki refers to a dissociation constant, usually derived from enzyme kinetics or from competition with a known ligand.

For the origin of these results see ChEMBL document CHEMBL1139231 (J Med Chem, 2007).
